Measured values reported in ChEMBL document CHEMBL4393708, “Pyridinylimidazoles as dual glycogen synthase kinase 3β/p38α mitogen-activated protein kinase inhibitors” (Eur J Med Chem, 2019).

What was measured:
[1] = Ratio of drug concentration in RjOrl:Swiss CD-1 mouse brain at 10 mg/kg, iv to IC50 for human recombinant full length GSK3beta; assay type: ADME, organism-based; settings: in vivo
Procedure, shortened: (§1)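 Adult male mice received a single 10 mg/kg intravenous dose. After the final plasma sample at 2 h, the mice were sacrificed and brains dissected. Brain concentration was measured by LC-MS and related to the in vitro IC50 values for GSK3β and p38α.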

[2] = Metabolic stability in human liver microsomes assessed as parent compound remaining after 60 mins by LC-MS analysis relative to control; assay type: ADME, Microsome; settings: read-out: Stability
[3] = biological target: MAP kinase-activated protein kinase 2 (Homo sapiens) (UniProt P49137); experiment: Inhibition of human recombinant MAPKAPK2 at 1 uM using CREBtide as substrate measured after 15 mins in presence of ATP by LANCE assay relative to control
Procedure, shortened: (§2)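 Kinase panel run by an outside provider (Eurofins Cerep) in a LANCE assay, single test concentration of 1 µM, results as percent inhibition.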

[4] = Plasma clearance in RjOrl:Swiss CD-1 mouse at 10 mg/kg, iv administered as single dose measured after 10 mins by LC-MS analysis; assay type: ADME, organism-based
Procedure, shortened: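 Adult male mice received a single 10 mg/kg intravenous injection. Plasma was sampled at 10, 30 and 120 min after dosing. Samples were prepared and analyzed by LC-MS.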

hERG (KCNH2) = hERG (KCNH2) (Homo sapiens, UniProt Q12809); experiment: Inhibition of tracer Red binding to human ERG expressed in membranes at 10 uM after 4 hrs by fluorescence polarization assay relative to control; settings: membranes expressing human ERG, probe tracer Red
Cytochrome P450 2C19 = Cytochrome P450 2C19 (Homo sapiens, UniProt P33261); experiment: Inhibition of human recombinant CYP2C19 expressed in baculovirus infected insect cells using EOMCC as substrate in presence of NADPH by fluorimetric analysis relative to control; assay type: ADME; settings: recombinant enzyme
[5] = biological target: Fibroblast growth factor receptor 1 (Homo sapiens) (UniProt P11362); experiment: Inhibition of human recombinant FGFR at 1 uM using Ulight-CAGAGAIETDKEYYTVKD as substrate measured after 60 mins in presence of ATP by LANCE assay relative to control; procedure, shortened: as §2
CYP2C9 = CYP2C9 (Homo sapiens, UniProt P11712); experiment: Inhibition of human recombinant CYP2C9 expressed in baculovirus infected insect cells using OOMR as substrate at 10 uM in presence of NADPH by fluorimetric analysis relative to control; assay type: ADME; settings: probe OOMR
[6] = Ratio of drug concentration in RjOrl:Swiss CD-1 mouse brain at 10 mg/kg, iv to IC50 for p38alpha MAPK (unknown origin); assay type: ADME, organism-based; settings: in vivo; procedure, shortened: as §1
[7] = biological target: Ephrin type-A receptor 3 (Homo sapiens) (UniProt P29320); experiment: Inhibition of human recombinant EPHA3 at 1 uM using Ulight-TK peptide as substrate measured after 60 mins in presence of ATP by LANCE assay relative to control; procedure, shortened: as §2
[8] = biological target: Vascular endothelial growth factor receptor 2 (Homo sapiens) (UniProt P35968); experiment: Inhibition of human recombinant KDR at 1 uM using Ulight-CAGAGAIETDKEYYTVKD as substrate measured after 60 mins in presence of ATP by LANCE assay relative to control; procedure, shortened: as §2
[9] = biological target: Ephrin type-B receptor 4 (Homo sapiens) (UniProt P54760); experiment: Inhibition of human recombinant EPHB4 at 1 uM using Ulight-TK peptide as substrate measured after 90 mins in presence of ATP by LANCE assay relative to control; procedure, shortened: as §2
[10] = biological target: Serine/threonine-protein kinase PAK 4 (Homo sapiens) (UniProt O96013); experiment: Inhibition of human recombinant PAK4 at 1 uM using Ulight-RRRSLLE as substrate measured after 30 mins in presence of ATP by LANCE assay relative to control; procedure, shortened: as §2
[11] = biological target: MAP kinase-interacting serine/threonine-protein kinase 2 (Homo sapiens) (UniProt Q9HBH9); experiment: Inhibition of human recombinant MNK2 at 1 uM using CREBtide as substrate measured after 90 mins in presence of ATP by LANCE assay relative to control; procedure, shortened: as §2
[12] = biological target: Glycogen synthase kinase-3 beta (Homo sapiens, UniProt P49841); experiment: Competitive inhibition of human recombinant full length GSK3beta using YRRAAVPPSPSLSRHSSPHQ(pS)EDEEE as substrate preincubated with enzyme for 10 mins followed by substrate and 100 uM ATP addition measured after 60 mins by ADP-Glo luminescence assay
Procedure, shortened: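 Recombinant human GSK3β at 0.58 ng/µL with 0.2 µg/µL substrate G50-58; ATP at 25 µM, 100 µM or 500 µM, each as its line states. Compounds in serial dilutions were preincubated with kinase for 10 min at rt. Substrate/ATP was then added and the reaction ran 60 min at rt. ADP-Glo reagent 60 min, detection reagent 30 min, then luminescence read (500 ms integration).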

[13] = biological target: Tyrosine-protein kinase JAK3 (Homo sapiens) (UniProt P52333); experiment: Inhibition of human recombinant JAK3 at 1 uM using Ulight-CAGAGAIETDKEYYTVKD as substrate measured after 60 mins in presence of ATP by LANCE assay relative to control; procedure, shortened: as §2
[14] = biological target: Serine/threonine-protein kinase pim-2 (Homo sapiens) (UniProt Q9P1W9); experiment: Inhibition of human recombinant PIM2 at 1 uM using CREBtide as substrate measured after 60 mins in presence of ATP by LANCE assay relative to control; procedure, shortened: as §2
[15] = biological target: Calcium/calmodulin-dependent protein kinase type II subunit alpha (Homo sapiens) (UniProt Q9UQM7); experiment: Inhibition of human recombinant CAMKA2A at 1 uM using Ulight-CGSGSGRPRTSSFAEG as substrate measured after 30 mins by LANCE assay relative to control; procedure, shortened: as §2
[16] = biological target: Proto-oncogene tyrosine-protein kinase Src (Homo sapiens) (UniProt P12931); experiment: Inhibition of human recombinant SRC at 1 uM using Ulight-Poly GAT[EAY(1:1:1)]n as substrate measured after 10 mins in presence of ATP by LANCE assay relative to control; procedure, shortened: as §2
[17] = biological target: Serine/threonine-protein kinase PAK 2 (Homo sapiens) (UniProt Q13177); experiment: Inhibition of human recombinant PAK2 at 1 uM using Ulight-RRRSLLE as substrate measured after 60 mins in presence of ATP by LANCE assay relative to control; procedure, shortened: as §2
[18] = biological target: Tyrosine-protein kinase ABL1 (Homo sapiens) (UniProt P00519); experiment: Inhibition of recombinant human ABL1 at 1 uM using Ulight-TK peptide as substrate measured after 30 mins in presence of ATP by LANCE assay relative to control
[19] = biological target: Fibroblast growth factor receptor 2 (Homo sapiens) (UniProt P21802); experiment: Inhibition of human recombinant FGFR2 at 1 uM using Ulight-CAGAGAIETDKEYYTVKD as substrate measured after 15 mins in presence of ATP by LANCE assay relative to control; procedure, shortened: as §2
[20] = biological target: High affinity nerve growth factor receptor (Homo sapiens) (UniProt P04629); experiment: Inhibition of human recombinant TRKA at 1 uM using Ulight-Poly GAT[EAY(1:1:1)]n as substrate measured after 10 mins in presence of ATP by LANCE assay relative to control; procedure, shortened: as §2

Chain of Fibroblast growth factor receptor 2 (Homo sapiens) (P21802 22-821 limits assumed): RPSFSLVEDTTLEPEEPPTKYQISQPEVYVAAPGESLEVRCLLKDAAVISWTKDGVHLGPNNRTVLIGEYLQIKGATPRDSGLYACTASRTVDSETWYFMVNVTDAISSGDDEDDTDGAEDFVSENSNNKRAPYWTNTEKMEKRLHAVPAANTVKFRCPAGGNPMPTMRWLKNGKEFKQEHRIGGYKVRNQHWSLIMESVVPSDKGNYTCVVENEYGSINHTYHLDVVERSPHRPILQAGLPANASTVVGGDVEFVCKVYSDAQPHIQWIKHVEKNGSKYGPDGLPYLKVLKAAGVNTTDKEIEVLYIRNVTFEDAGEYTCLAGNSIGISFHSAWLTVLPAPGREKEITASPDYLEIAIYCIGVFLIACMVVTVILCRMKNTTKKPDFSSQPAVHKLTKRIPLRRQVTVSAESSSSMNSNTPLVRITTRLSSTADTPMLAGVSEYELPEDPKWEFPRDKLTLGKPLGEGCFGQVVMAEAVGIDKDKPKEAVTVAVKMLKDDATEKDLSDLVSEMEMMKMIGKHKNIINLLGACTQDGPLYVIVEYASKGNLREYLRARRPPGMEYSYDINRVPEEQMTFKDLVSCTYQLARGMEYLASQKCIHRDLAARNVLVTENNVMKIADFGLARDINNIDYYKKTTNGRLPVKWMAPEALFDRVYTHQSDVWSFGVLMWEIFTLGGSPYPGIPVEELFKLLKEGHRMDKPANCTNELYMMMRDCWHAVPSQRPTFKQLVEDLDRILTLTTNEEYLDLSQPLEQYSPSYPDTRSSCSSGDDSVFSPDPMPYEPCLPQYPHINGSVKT
Chain of Cytochrome P450 2C19 (P33261 whole entry): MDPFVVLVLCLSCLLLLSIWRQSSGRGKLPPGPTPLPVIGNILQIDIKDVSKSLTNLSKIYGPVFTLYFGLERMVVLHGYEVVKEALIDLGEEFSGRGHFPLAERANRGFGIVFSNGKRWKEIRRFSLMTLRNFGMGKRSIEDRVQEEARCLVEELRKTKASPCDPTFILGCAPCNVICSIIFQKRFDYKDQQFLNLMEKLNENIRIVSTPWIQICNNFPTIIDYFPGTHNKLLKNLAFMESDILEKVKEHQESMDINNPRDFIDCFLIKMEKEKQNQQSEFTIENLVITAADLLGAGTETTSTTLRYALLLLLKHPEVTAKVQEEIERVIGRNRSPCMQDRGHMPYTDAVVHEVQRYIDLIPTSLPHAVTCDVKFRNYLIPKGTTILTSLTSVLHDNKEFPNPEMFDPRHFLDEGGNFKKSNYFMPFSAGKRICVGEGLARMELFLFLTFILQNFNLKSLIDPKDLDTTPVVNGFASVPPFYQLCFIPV
Chain of Proto-oncogene tyrosine-protein kinase Src (Homo sapiens) (P12931 2-536 limits assumed): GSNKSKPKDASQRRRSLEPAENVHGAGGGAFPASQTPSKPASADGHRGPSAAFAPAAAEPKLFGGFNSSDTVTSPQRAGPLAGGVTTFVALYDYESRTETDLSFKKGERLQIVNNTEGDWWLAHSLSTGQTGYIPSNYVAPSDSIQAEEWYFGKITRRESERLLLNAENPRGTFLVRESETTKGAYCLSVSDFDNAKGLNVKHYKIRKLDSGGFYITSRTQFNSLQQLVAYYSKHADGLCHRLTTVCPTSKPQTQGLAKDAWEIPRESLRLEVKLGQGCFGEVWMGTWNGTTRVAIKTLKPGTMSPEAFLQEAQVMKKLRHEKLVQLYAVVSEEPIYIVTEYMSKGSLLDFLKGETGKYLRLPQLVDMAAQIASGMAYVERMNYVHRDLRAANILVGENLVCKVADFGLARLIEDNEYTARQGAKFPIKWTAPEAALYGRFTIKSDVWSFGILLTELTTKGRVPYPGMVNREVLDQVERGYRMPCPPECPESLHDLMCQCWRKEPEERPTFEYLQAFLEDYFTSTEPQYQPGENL
Chain of Serine/threonine-protein kinase PAK 4 (Homo sapiens) (O96013 whole entry, looked up): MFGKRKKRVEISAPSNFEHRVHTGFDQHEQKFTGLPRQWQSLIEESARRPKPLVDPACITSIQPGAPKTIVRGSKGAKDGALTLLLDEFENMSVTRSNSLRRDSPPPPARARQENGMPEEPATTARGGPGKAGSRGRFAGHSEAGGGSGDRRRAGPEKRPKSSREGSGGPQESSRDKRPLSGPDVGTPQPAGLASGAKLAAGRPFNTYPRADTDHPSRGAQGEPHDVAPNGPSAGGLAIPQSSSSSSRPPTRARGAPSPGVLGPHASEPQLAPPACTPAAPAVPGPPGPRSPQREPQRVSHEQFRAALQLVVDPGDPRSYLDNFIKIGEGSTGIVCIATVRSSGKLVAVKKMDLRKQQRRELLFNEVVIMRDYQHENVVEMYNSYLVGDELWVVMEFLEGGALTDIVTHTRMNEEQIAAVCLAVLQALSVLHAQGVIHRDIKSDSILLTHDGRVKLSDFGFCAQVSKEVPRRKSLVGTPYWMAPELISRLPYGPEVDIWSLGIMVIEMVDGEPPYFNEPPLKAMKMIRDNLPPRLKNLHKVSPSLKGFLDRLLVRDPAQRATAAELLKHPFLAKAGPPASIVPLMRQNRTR
Chain of MAP kinase-activated protein kinase 2 (Homo sapiens) (P49137 whole entry, looked up): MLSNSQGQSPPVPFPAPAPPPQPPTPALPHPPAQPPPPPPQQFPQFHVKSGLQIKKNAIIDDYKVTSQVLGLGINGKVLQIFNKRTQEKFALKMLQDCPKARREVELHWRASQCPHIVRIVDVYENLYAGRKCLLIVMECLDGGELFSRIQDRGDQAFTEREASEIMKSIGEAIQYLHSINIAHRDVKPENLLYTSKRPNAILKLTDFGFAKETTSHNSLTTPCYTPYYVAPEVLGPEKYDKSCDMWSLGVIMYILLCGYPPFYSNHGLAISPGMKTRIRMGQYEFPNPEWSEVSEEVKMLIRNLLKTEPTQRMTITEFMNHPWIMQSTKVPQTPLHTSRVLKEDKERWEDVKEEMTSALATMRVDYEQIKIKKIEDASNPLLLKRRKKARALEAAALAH
Chain of Ephrin type-A receptor 3 (Homo sapiens) (P29320 whole entry): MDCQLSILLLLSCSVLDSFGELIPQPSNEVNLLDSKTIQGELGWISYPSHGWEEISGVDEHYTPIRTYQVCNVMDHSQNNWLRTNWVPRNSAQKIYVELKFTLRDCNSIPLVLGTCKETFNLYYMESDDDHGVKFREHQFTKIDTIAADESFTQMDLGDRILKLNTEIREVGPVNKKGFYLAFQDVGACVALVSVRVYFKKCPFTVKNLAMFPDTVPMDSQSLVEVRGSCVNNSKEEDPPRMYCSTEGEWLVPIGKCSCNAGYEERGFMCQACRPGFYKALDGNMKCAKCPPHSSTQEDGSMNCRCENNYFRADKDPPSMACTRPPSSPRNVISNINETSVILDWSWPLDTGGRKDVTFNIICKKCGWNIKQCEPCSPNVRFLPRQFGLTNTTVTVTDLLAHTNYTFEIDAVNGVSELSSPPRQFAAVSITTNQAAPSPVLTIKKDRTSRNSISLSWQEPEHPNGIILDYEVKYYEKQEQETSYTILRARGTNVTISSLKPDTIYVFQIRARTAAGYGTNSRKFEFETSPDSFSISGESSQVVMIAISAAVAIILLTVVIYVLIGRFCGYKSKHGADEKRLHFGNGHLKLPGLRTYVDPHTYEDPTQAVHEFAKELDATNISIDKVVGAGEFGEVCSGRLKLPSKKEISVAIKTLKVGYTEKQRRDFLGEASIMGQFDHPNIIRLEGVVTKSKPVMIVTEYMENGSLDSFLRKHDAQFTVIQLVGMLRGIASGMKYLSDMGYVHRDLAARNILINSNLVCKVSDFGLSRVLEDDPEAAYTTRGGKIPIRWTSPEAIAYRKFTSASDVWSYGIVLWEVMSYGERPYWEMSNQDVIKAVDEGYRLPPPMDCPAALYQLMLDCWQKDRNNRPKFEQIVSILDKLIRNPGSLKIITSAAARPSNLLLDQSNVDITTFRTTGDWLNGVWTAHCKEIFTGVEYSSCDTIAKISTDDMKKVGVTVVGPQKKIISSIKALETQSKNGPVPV
Chain of Fibroblast growth factor receptor 1 (Homo sapiens) (P11362 22-822 limits assumed): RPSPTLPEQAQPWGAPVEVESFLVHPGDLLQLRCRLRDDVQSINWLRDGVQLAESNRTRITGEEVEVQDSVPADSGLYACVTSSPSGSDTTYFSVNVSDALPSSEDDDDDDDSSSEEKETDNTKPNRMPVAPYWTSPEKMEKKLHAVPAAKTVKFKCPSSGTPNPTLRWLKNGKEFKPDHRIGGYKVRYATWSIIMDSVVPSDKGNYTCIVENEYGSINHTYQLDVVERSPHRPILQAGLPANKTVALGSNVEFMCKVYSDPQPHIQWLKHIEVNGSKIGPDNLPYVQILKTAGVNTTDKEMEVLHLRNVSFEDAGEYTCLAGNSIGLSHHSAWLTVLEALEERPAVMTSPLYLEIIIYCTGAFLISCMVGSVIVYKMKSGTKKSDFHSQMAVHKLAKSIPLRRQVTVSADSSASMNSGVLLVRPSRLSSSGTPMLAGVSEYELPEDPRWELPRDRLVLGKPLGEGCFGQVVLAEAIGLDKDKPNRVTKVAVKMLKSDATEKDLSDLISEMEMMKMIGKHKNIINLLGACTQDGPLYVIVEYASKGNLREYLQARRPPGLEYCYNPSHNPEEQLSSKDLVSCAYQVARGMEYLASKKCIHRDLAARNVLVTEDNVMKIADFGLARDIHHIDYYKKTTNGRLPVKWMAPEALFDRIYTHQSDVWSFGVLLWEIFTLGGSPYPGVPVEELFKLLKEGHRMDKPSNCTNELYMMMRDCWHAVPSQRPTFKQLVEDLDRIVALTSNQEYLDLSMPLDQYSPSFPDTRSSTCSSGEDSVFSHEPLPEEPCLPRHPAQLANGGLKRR
Chain of Glycogen synthase kinase-3 beta (P49841 whole entry): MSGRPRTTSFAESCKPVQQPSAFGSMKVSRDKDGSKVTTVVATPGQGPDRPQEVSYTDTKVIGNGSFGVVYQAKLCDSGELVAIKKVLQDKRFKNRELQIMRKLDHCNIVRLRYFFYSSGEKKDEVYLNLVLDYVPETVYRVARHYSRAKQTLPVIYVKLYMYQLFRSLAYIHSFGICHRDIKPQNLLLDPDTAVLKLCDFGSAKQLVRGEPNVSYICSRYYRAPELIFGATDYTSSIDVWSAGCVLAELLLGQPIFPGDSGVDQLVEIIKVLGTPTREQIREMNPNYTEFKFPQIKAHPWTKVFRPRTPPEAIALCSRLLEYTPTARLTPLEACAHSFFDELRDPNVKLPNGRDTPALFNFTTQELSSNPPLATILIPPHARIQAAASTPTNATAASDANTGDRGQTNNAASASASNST

## CCc1nc(-c2ccc(F)cc2)c(-c2ccnc(NC(=O)C3CC3)c2)[nH]1
[1]
  Ratio: 1.1
[2]
  remaining at 1 h: 95.2%
[3]
  inhibition: -4.86%
[4]
  concentration at 10 min: 850 ng/mL
hERG (KCNH2)
  inhibition at 4 h, 10 µM: 43.3%
Cytochrome P450 2C19
  inhibition (INH): 81.7%
[5]
  inhibition: 47%
CYP2C9
  inhibition at 10 µM: 83.6%
[6]
  Ratio: 2.5
[7]
  inhibition: 76.6%
[8]
  inhibition: 98.7%
[9]
  inhibition: 94.7%
[10]
  inhibition: 4.82%
[11]
  inhibition: 1.16%
[12]
  IC50: 108 nM
[13]
  inhibition: 24.8%
[14]
  inhibition: -0.24%
[15]
  inhibition: -2.55%
[16]
  inhibition: 51.6%
[17]
  inhibition: 5.58%
[18]
  inhibition: 91.5%
[19]
  inhibition: 74.4%
[20]
  inhibition: 10.6%
